Values after ≈ are worked out from the molar mass of the structure shown.
Experiments:
Staphylococcus aureus [1] = assay: Antibacterial activity against vancomycin/methicillin-susceptible Staphylococcus aureus Newman […] after 24 hrs by broth microdilution method; type: functional
Outline: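 Broth microdilution in cation-adjusted Mueller-Hinton II broth. […] Each well received ~10^5 CFU of exponential-phase bacteria and was incubated at 37 °C for 24 h. MIC was taken as the lowest concentration giving complete growth inhibition, interpreted per CLSI.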

Staphylococcus aureus [2] = assay: Antibacterial activity against healthcare-associated methicillin-resistant/vancomycin-intermediate Staphylococcus aureus Mu50 after 24 hrs by broth microdilution method; type: functional; conditions: Mu50, 24 h
Outline: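 Broth microdilution in cation-adjusted Mueller-Hinton II broth. DMSO stocks were diluted in broth and twofold serially from 128 to 0.0625 μg/mL or lower. Each well was inoculated with ~10^5 CFU of exponential-phase bacteria and incubated at 37 °C for 24 h. MIC was the lowest concentration giving complete growth inhibition, read per CLSI. Growth controls contained broth plus DMSO.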

| Structure (SMILES) | MIC90 (Staphylococcus aureus [1]) | MIC90 (Staphylococcus aureus [2]) |
| --- | --- | --- |
| CCCCCCCCCCNCCN[C@@]1(C)C[C@H](O[C@H]2[C@H](Oc3c4cc5cc3Oc3ccc(cc3Cl)[C@@H](O)[C@@H](NC(=O)[C@@H](CC(C)C)NC)C(=O)N[C@@H](CC(N)=O)C(=O)N[C@H]5C(=O)N[C@H]3C(=O)N[C@H](C(=O)N[C@H](C(=O)O)c5cc(O)c(CNCCO[C@@H]6O[C@H](CO)[C@@H](O)[C@H](O)[C@H]6NC(C)=O)c(O)c5-c5cc3ccc5O)[C@H](O)c3ccc(c(Cl)c3)O4)O[C@H](CO)[C@@H](O)[C@@H]2O)O[C@@H](C)[C@H]1O | 1 µg/mL (≈ 0.524 µM) | 4 µg/mL (≈ 2.1 µM) |
| CN[C@H](CC(C)C)C(=O)N[C@H]1C(=O)N[C@@H](CC(N)=O)C(=O)N[C@H]2C(=O)N[C@H]3C(=O)N[C@H](C(=O)N[C@H](C(=O)O)c4cc(O)c(CNCCCNC(=O)[C@H](O)[C@@H](O)[C@H](O)[C@H](O)CO)c(O)c4-c4cc3ccc4O)[C@H](O)c3ccc(c(Cl)c3)Oc3cc2cc(c3O[C@@H]2O[C@H](CO)[C@@H](O)[C@H](O)[C@H]2O[C@H]2C[C@](C)(NCc3ccc4c(c3)OCC4)[C@H](O)[C@H](C)O2)Oc2ccc(cc2Cl)[C@H]1O | 4 µg/mL (≈ 2.17 µM) | 8 µg/mL (≈ 4.33 µM) |
| C#Cc1ccc(CN[C@@]2(C)C[C@H](O[C@H]3[C@H](Oc4c5cc6cc4Oc4ccc(cc4Cl)[C@@H](O)[C@@H](NC(=O)[C@@H](CC(C)C)NC)C(=O)N[C@@H](CC(N)=O)C(=O)N[C@H]6C(=O)N[C@H]4C(=O)N[C@H](C(=O)N[C@H](C(=O)O)c6cc(O)c(CN[C@H]7C(O)O[C@H](CO)[C@H](O)[C@@H]7O)c(O)c6-c6cc4ccc6O)[C@H](O)c4ccc(c(Cl)c4)O5)O[C@H](CO)[C@@H](O)[C@@H]3O)O[C@@H](C)[C@H]2O)cc1 (some centres undefined) | 2 µg/mL (≈ 1.14 µM) | 8 µg/mL (≈ 4.56 µM) |
| CCCCCCc1ccc(CN[C@@]2(C)C[C@H](O[C@H]3[C@H](Oc4c5cc6cc4Oc4ccc(cc4Cl)[C@@H](O)[C@@H](NC(=O)[C@@H](CC(C)C)NC)C(=O)N[C@@H](CC(N)=O)C(=O)N[C@H]6C(=O)N[C@H]4C(=O)N[C@H](C(=O)N[C@H](C(=O)O)c6cc(O)c(CNCCCNC(=O)[C@H](O)[C@@H](O)[C@H](O)[C@H](O)CO)c(O)c6-c6cc4ccc6O)[C@H](O)c4ccc(c(Cl)c4)O5)O[C@H](CO)[C@@H](O)[C@@H]3O)O[C@@H](C)[C@H]2O)cc1 | 0.12 µg/mL (≈ 0.0636 µM) | 0.5 µg/mL (≈ 0.265 µM) |
| CCCCCCCCCC(=O)N[C@@]1(C)C[C@H](O[C@H]2[C@H](Oc3c4cc5cc3Oc3ccc(cc3Cl)[C@@H](O)[C@@H](NC(=O)[C@@H](CC(C)C)NC)C(=O)N[C@@H](CC(N)=O)C(=O)N[C@H]5C(=O)N[C@H]3C(=O)N[C@H](C(=O)N[C@H](C(=O)O)c5cc(O)c(CNCCCNC(=O)[C@H](O)[C@@H](O)[C@H](O)[C@H](O)CO)c(O)c5-c5cc3ccc5O)[C@H](O)c3ccc(c(Cl)c3)O4)O[C@H](CO)[C@@H](O)[C@@H]2O)O[C@@H](C)[C@H]1O | 32 µg/mL (≈ 17.1 µM) | 64 µg/mL (≈ 34.3 µM) |
| CCc1ccc(CN[C@@]2(C)C[C@H](O[C@H]3[C@H](Oc4c5cc6cc4Oc4ccc(cc4Cl)[C@@H](O)[C@@H](NC(=O)[C@@H](CC(C)C)NC)C(=O)N[C@@H](CC(N)=O)C(=O)N[C@H]6C(=O)N[C@H]4C(=O)N[C@H](C(=O)N[C@H](C(=O)O)c6cc(O)c(CNCCO)c(O)c6-c6cc4ccc6O)[C@H](O)c4ccc(c(Cl)c4)O5)O[C@H](CO)[C@@H](O)[C@@H]3O)O[C@@H](C)[C@H]2O)cc1 | 2 µg/mL (≈ 1.22 µM) | 4 µg/mL (≈ 2.44 µM) |
| CN[C@H](CC(C)C)C(=O)N[C@H]1C(=O)N[C@@H](CC(N)=O)C(=O)N[C@H]2C(=O)N[C@H]3C(=O)N[C@H](C(=O)N[C@H](C(=O)O)c4cc(O)c(CN[C@H]5C(O)O[C@H](CO)[C@H](O)[C@@H]5O)c(O)c4-c4cc3ccc4O)[C@H](O)c3ccc(c(Cl)c3)Oc3cc2cc(c3O[C@@H]2O[C@H](CO)[C@@H](O)[C@H](O)[C@H]2O[C@H]2C[C@](C)(NCc3ccc(C#C[Si](C)(C)C)cc3)[C@H](O)[C@H](C)O2)Oc2ccc(cc2Cl)[C@H]1O (some centres undefined) | 0.5 µg/mL (≈ 0.274 µM) | 2 µg/mL (≈ 1.09 µM) |
| CN[C@H](CC(C)C)C(=O)N[C@H]1C(=O)N[C@@H](CC(N)=O)C(=O)N[C@H]2C(=O)N[C@H]3C(=O)N[C@H](C(=O)N[C@H](C(=O)O)c4cc(O)c(CNCCCNC(=O)[C@H](O)[C@@H](O)[C@H](O)[C@H](O)CO)c(O)c4-c4cc3ccc4O)[C@H](O)c3ccc(c(Cl)c3)Oc3cc2cc(c3O[C@@H]2O[C@H](CO)[C@@H](O)[C@H](O)[C@H]2O[C@H]2C[C@](C)(NCc3ccc(OCc4cccc(-c5ccccc5)c4C)c(Cl)c3)[C@H](O)[C@H](C)O2)Oc2ccc(cc2Cl)[C@H]1O | 0.5 µg/mL (≈ 0.246 µM) | 1 µg/mL (≈ 0.492 µM) |
| C#Cc1ccc(CN[C@@]2(C)C[C@H](O[C@H]3[C@H](Oc4c5cc6cc4Oc4ccc(cc4Cl)[C@@H](O)[C@@H](NC(=O)[C@@H](CC(C)C)NC)C(=O)N[C@@H](CC(N)=O)C(=O)N[C@H]6C(=O)N[C@H]4C(=O)N[C@H](C(=O)N[C@H](C(=O)O)c6cc(O)c(CNCCCNC(=O)[C@H](O)[C@@H](O)[C@H](O)[C@H](O)CO)c(O)c6-c6cc4ccc6O)[C@H](O)c4ccc(c(Cl)c4)O5)O[C@H](CO)[C@@H](O)[C@@H]3O)O[C@@H](C)[C@H]2O)cc1 | 4 µg/mL (≈ 2.19 µM) | 8 µg/mL (≈ 4.38 µM) |
| CCCCCCCCCCNCCN[C@@]1(C)C[C@H](O[C@H]2[C@H](Oc3c4cc5cc3Oc3ccc(cc3Cl)[C@@H](O)[C@@H](NC(=O)[C@@H](CC(C)C)NC)C(=O)N[C@@H](CC(N)=O)C(=O)N[C@H]5C(=O)N[C@H]3C(=O)N[C@H](C(=O)N[C@H](C(=O)O)c5cc(O)c(CNCCCNC(=O)[C@H](O)[C@@H](O)[C@H](O[C@@H]6O[C@H](CO)[C@H](O)[C@H](O)[C@H]6O)[C@H](O)CO)c(O)c5-c5cc3ccc5O)[C@H](O)c3ccc(c(Cl)c3)O4)O[C@H](CO)[C@@H](O)[C@@H]2O)O[C@@H](C)[C@H]1O | 0.25 µg/mL (≈ 0.121 µM) | 1 µg/mL (≈ 0.486 µM) |
| CN[C@H](CC(C)C)C(=O)N[C@H]1C(=O)N[C@@H](CC(N)=O)C(=O)N[C@H]2C(=O)N[C@H]3C(=O)N[C@H](C(=O)N[C@H](C(=O)O)c4cc(O)c(CNCCCNC(=O)[C@H](O)[C@@H](O)[C@H](O)[C@H](O)CO)c(O)c4-c4cc3ccc4O)[C@H](O)c3ccc(c(Cl)c3)Oc3cc2cc(c3O[C@@H]2O[C@H](CO)[C@@H](O)[C@H](O)[C@H]2O[C@H]2C[C@](C)(NCc3ccc(-c4ccncc4)cc3)[C@H](O)[C@H](C)O2)Oc2ccc(cc2Cl)[C@H]1O | 1 µg/mL (≈ 0.532 µM) | 4 µg/mL (≈ 2.13 µM) |
| CCCCCCCCCCC(=O)N[C@@]1(C)C[C@H](O[C@H]2[C@H](Oc3c4cc5cc3Oc3ccc(cc3Cl)[C@@H](O)[C@@H](NC(=O)[C@@H](CC(C)C)NC)C(=O)N[C@@H](CC(N)=O)C(=O)N[C@H]5C(=O)N[C@H]3C(=O)N[C@H](C(=O)N[C@H](C(=O)O)c5cc(O)c(CNCCCNC(=O)[C@H](O)[C@@H](O)[C@H](O)[C@H](O)CO)c(O)c5-c5cc3ccc5O)[C@H](O)c3ccc(c(Cl)c3)O4)O[C@H](CO)[C@@H](O)[C@@H]2O)O[C@@H](C)[C@H]1O | 16 µg/mL (≈ 8.5 µM) | 32 µg/mL (≈ 17 µM) |
| CCc1ccc(CN[C@@]2(C)C[C@H](O[C@H]3[C@H](Oc4c5cc6cc4Oc4ccc(cc4Cl)[C@@H](O)[C@@H](NC(=O)[C@@H](CC(C)C)NC)C(=O)N[C@@H](CC(N)=O)C(=O)N[C@H]6C(=O)N[C@H]4C(=O)N[C@H](C(=O)N[C@H](C(=O)O)c6cc(O)c(CNCCCNC(=O)[C@H](O)[C@@H](O)[C@H](O)[C@H](O)CO)c(O)c6-c6cc4ccc6O)[C@H](O)c4ccc(c(Cl)c4)O5)O[C@H](CO)[C@@H](O)[C@@H]3O)O[C@@H](C)[C@H]2O)cc1 | 4 µg/mL (≈ 2.18 µM) | 8 µg/mL (≈ 4.37 µM) |
| CN[C@H](CC(C)C)C(=O)N[C@H]1C(=O)N[C@@H](CC(N)=O)C(=O)N[C@H]2C(=O)N[C@H]3C(=O)N[C@H](C(=O)N[C@H](C(=O)O)c4cc(O)c(CNCCCNC(=O)[C@H](O)[C@@H](O)[C@H](O)[C@H](O)CO)c(O)c4-c4cc3ccc4O)[C@H](O)c3ccc(c(Cl)c3)Oc3cc2cc(c3O[C@@H]2O[C@H](CO)[C@@H](O)[C@H](O)[C@H]2O[C@H]2C[C@](C)(NCc3ccc(C#C[Si](C)(C)C)cc3)[C@H](O)[C@H](C)O2)Oc2ccc(cc2Cl)[C@H]1O | 1 µg/mL (≈ 0.526 µM) | 2 µg/mL (≈ 1.05 µM) |
| CCCCCCCCCCNCCN[C@@]1(C)C[C@H](O[C@H]2[C@H](Oc3c4cc5cc3Oc3ccc(cc3Cl)[C@@H](O)[C@@H](NC(=O)[C@@H](CC(C)C)NC)C(=O)N[C@@H](CC(N)=O)C(=O)N[C@H]5C(=O)N[C@H]3C(=O)N[C@H](C(=O)N[C@H](C(=O)O)c5cc(O)c(CNCCO[C@@H]6O[C@H](CO)[C@@H](O)[C@H](O)[C@H]6O)c(O)c5-c5cc3ccc5O)[C@H](O)c3ccc(c(Cl)c3)O4)O[C@H](CO)[C@@H](O)[C@@H]2O)O[C@@H](C)[C@H]1O | 4 µg/mL (≈ 2.14 µM) | 16 µg/mL (≈ 8.57 µM) |
| CCCCCOc1ccc(CN[C@@]2(C)C[C@H](O[C@H]3[C@H](Oc4c5cc6cc4Oc4ccc(cc4Cl)[C@@H](O)[C@@H](NC(=O)[C@@H](CC(C)C)NC)C(=O)N[C@@H](CC(N)=O)C(=O)N[C@H]6C(=O)N[C@H]4C(=O)N[C@H](C(=O)N[C@H](C(=O)O)c6cc(O)c(CNCCCNC(=O)[C@H](O)[C@@H](O)[C@H](O)[C@H](O)CO)c(O)c6-c6cc4ccc6O)[C@H](O)c4ccc(c(Cl)c4)O5)O[C@H](CO)[C@@H](O)[C@@H]3O)O[C@@H](C)[C@H]2O)cc1 | 1 µg/mL (≈ 0.529 µM) | 2 µg/mL (≈ 1.06 µM) |
| CCCCCCCCCCNCCN[C@@]1(C)C[C@H](O[C@H]2[C@H](Oc3c4cc5cc3Oc3ccc(cc3Cl)[C@@H](O)[C@@H](NC(=O)[C@@H](CC(C)C)NC)C(=O)N[C@@H](CC(N)=O)C(=O)N[C@H]5C(=O)N[C@H]3C(=O)N[C@H](C(=O)N[C@H](C(=O)O)c5cc(O)c(CNCCO[C@H]6O[C@H](CO)[C@@H](O)[C@H](O)[C@@H]6O)c(O)c5-c5cc3ccc5O)[C@H](O)c3ccc(c(Cl)c3)O4)O[C@H](CO)[C@@H](O)[C@@H]2O)O[C@@H](C)[C@H]1O | 1 µg/mL (≈ 0.535 µM) | 2 µg/mL (≈ 1.07 µM) |

Reference: ChEMBL document CHEMBL4052823, “Extra Sugar on Vancomycin: New Analogues for Combating Multidrug-Resistant Staphylococcus aureus and Vancomycin-Resistant Enterococci” (J Med Chem, 2018)
